# Source: ChEMBL document CHEMBL1221188, “Small-molecule activation of procaspase-3 to caspase-3 as a personalized anticancer strategy” (Nat Chem Biol, 2006)
# The source made the active and inactive calls. No cut-off for these calls is given here.
# How the values were obtained:
# Caspase-3 [1] = biological target: T1, Caspase-3 (Homo sapiens, UniProt P42574); assay: Activation of N-terminal His6-tagged recombinant procaspase-3 expressed in Escherichia coli assessed as hydrolysis of acetyl-DEVD-p-nitroanilide after 2 hrs by SDS-PAGE
# T1 sequence (P42574 whole entry): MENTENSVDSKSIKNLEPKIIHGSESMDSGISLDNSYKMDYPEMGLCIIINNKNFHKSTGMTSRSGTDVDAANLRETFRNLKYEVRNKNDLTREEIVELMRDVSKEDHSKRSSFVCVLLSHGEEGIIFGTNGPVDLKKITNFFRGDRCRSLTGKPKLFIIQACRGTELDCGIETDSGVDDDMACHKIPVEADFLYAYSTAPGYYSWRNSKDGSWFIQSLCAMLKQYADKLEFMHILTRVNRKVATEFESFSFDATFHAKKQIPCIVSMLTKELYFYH
# HL-60 [2] = assay: Induction of apoptosis in human HL60 cells assessed as mitochondrial membrane depolarization at 10 uM after 12 hrs by fluorescence assay; type: functional, cell-based
# Procedure, shortened: (§1)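 HL-60 cells exposed to drug in DMSO or DMSO alone for various times, stained with JC-9 dye for 10 min at room temperature, then analysed by flow cytometry at 525/675 nm on 50,000 cells. Depolarization was derived from the red-channel shift.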
# HL-60 [3] = assay: Induction of apoptosis in human HL60 cells assessed as increase in PARP1 cleavage at 100 uM after 12 hrs by fluorescence assay; type: functional, cell-based
# Procedure, shortened: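 HL-60 cells given NAD+ with or without drug for various times, then lysed in PARP buffer with 25 mM H2O2 (60 min, 37 °C). Remaining NAD+ was measured fluorometrically after KOH/acetophenone (10 min, 4 °C) and formic acid (5 min, 110 °C). PARP activity is expressed relative to control wells.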
# HL-60 [4] = assay: Induction of apoptosis in human HL60 cells assessed as increase in caspase-3 activity at 10 uM after 12 hrs; type: functional, cell-based
# Procedure, shortened: (§2)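 HL-60 cells were treated with a range of drug concentrations for various times, then washed. They were lysed by sonication in ice-cold caspase assay buffer and given Ac-DEVD-pNA. Absorbance at 405 nm was read every 2 min for 2 h, and the cleavage rate came from the linear slope.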
# HL-60 [5] = assay: Induction of apoptosis in human HL60 cells assessed as increase in PARP1 cleavage at 10 uM after 12 hrs by fluorescence assay; type: functional, cell-based
# HL-60 [6] = assay: Induction of apoptosis in human HL60 cells assessed early apoptotic cells at 100 uM after 20 hrs using annexin V-propidium iodide staining by flow cytometry; type: functional
# Procedure, shortened: (§3)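 HL-60 cells treated 20 h at 37 °C with 100 µM drug in DMSO or DMSO alone; washed, stained with annexin V–Alexa Fluor 488 (15 min, 23 °C) plus propidium iodide; flow cytometry at 525 and 675 nm, ≥50,000 cells per experiment.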
# NCI-H226 [7] = assay: Antitumor activity against human NCI-H226 cells isolated from BALB/c mouse xenograft assessed as decrease in metastatic tumor burden at 100 mg/kg, po administered from day 1 to 4 and day 7 to 11 measured after 28 days by imaging assay; type: functional, organism-based; set-up: dose 100 mg/kg
# Procedure, shortened: (§4)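 Male athymic nude mice received 2 × 10^6 NCI-H226 cells by tail-vein injection. Dosing was 100 mg/kg by oral gavage in 24:1 vegetable oil/DMSO once daily on days 1–4 and 7–11, against vehicle, four mice per group. Body weight was followed. At 28 d the lungs were examined, sectioned, stained and imaged for tumor burden.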
# [8] = Cytotoxicity against human colon cells after 24 hrs by MTS/PMS assay; type: cell-based; settings: Colon cell
# NCI-H226 [9] = assay: Antitumor activity against human NCI-H226 cells xenografted in BALB/c mouse assessed as suppression of tumor metastasis at 100 mg/kg, po administered from day 1 to 4 and day 7 to 11 measured after 28 days; type: functional, organism-based; set-up: dose 100 mg/kg; procedure, shortened: as §4
# [10] = Cytotoxicity against human colon cancer cells after 24 hrs by MTS/PMS assay; type: functional, cell-based; settings: Cancer cell lines
# Mus musculus [11] = assay: Toxicity in BALB/c mouse xenografted with human NCI-H226 cells assessed as effect on body weight at 100 mg/kg, po administered from day 1 to 4 and day 7 to 11 measured after 28 days; type: organism-based; set-up: dose 100 mg/kg, route oral; settings: in vivo, 672 h; procedure, shortened: as §4
# Mus musculus [12] = assay: Toxicity in BALB/c mouse xenografted with human NCI-H226 cells assessed as effect on body weight at 50 to 100 mg/kg, po SID for 21 days measured after 1 week post last dose; type: organism-based; set-up: dose 50-100 mg/kg, route oral; settings: in vivo, 168 h
# Procedure, shortened: (§5)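 Male athymic BALB/c nude mice, 5 weeks old; 2 × 10^6 NCI-H226 cells injected subcutaneously into the flanks, eight mice per group, three tumors per mouse. Once tumors reached about 50 mm3 (~4 weeks), 0, 50 or 100 mg/kg was given by oral gavage in 24:1 vegetable oil/DMSO once daily for 21 d. Caliper volume (v = 0.5·a·b2) and body weight tracked; killed 1 week later.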
# HL-60 [13] = assay: Induction of apoptosis in human HL60 cells assessed as chromatin condensation at 100 uM after 20 hrs measured by Hoechst-33258 staining; type: functional, cell-based
# Procedure, shortened: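 HL-60 cells were treated 20 h with 100 µM drug in DMSO against a DMSO control. Cells were then fixed in ice-cold ethanol overnight at 4 °C and stained with Hoechst-33258 for 30 min at room temperature. Condensed chromatin was viewed microscopically at 400× magnification.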
# HL-60 [14] = assay: Induction of apoptosis in human HL60 cells assessed early apoptotic cells at 5 uM after 28 hrs using annexin V-propidium iodide staining by flow cytometry; type: functional
# Mus musculus [15] = assay: Toxicity in BALB/c mouse xenografted with human ACHN cells assessed as effect on food intake at 5 mg administered via pellet measured after 54 days of tumor implantation; type: organism-based; settings: in vivo, other, 1296 h
# Procedure, shortened: (§6)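 Ovariectomized female athymic BALB/c nu/nu mice; ACHN cells in Matrigel injected subcutaneously into four flanks. After 4 weeks (mean tumor area 34.3 mm2), 20-mg cholesterol pellets with 0, 1 or 5 mg drug implanted subcutaneously; six mice per group. Tumor volume v = 0.5·a·b2 measured weekly. Food intake over two consecutive 24-h periods at study end (8 weeks post-implant).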
# HL-60 [16] = assay: Induction of apoptosis in human HL60 cells assessed as increase in caspase-3 activity at 100 uM after 12 hrs; type: functional, cell-based; procedure, shortened: as §2
# HL-60 [17] = assay: Induction of apoptosis in human HL60 cells assessed late apoptotic cells at 100 uM after 20 hrs using annexin V-propidium iodide staining by flow cytometry; type: functional; procedure, shortened: as §3
# NCI-H226 [18] = assay: Induction of apoptosis in human NCI-H226 cells isolated from BALB/c mouse xenograft assessed as DNA fragmentation at 100 mg/kg, po SID for 21 days measured after 1 week post last dose by TUNEL assay; type: functional, organism-based; set-up: dose 100 mg/kg
# Procedure, shortened: (§7)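 Subcutaneous NCI-H226 tumors from nude mice dosed orally (50 or 100 mg/kg daily for 21 d in 24:1 vegetable oil/DMSO) were resected at end of study, sectioned and scored by TUNEL staining.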
# NCI-H226 [19] = assay: Induction of apoptosis in human NCI-H226 cells isolated from BALB/c mouse xenograft assessed as DNA fragmentation at 50 mg/kg, po SID for 21 days measured after 1 week post last dose by TUNEL assay; type: functional, organism-based; set-up: dose 50 mg/kg; procedure, shortened: as §7
# HL-60 [20] = assay: Induction of apoptosis in human HL60 cells assessed non-viable necrotic cells at 5 uM after 28 hrs using annexin V-propidium iodide staining by flow cytometry; type: functional
# Caspase-3 [21] = biological target: Caspase-3 (Homo sapiens, UniProt P42574, D179A); assay: Activation of N-terminal His6-tagged recombinant procaspase-3 D179A mutant expressed in Escherichia coli assessed as hydrolysis of acetyl-DEVD-p-nitroanilide after 2 hrs by SDS-PAGE; settings: in the assay text read “by spectrophotometry” for “by SDS-PAGE”
# Caspase-3 (Homo sapiens, UniProt P42574, D179A), sequence (P42574 176-277 D179A limits assumed, one chain of several): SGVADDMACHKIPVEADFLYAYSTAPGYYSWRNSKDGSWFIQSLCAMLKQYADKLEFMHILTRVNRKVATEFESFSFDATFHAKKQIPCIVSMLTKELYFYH
# Procedure, shortened: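 Alanine substitution in the procaspase-3 safety-catch Asp-Asp-Asp triad (Asp179, Asp180, Asp181). The wild-type or mutant proenzyme was incubated with a range of compound concentrations for 12 h at 37 °C. Ac-DEVD-pNA was then added and absorbance at 405 nm was read every 2 min for 2 h. Activity was taken from the linear-phase slope and expressed as relative increase per mutant.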
# HL-60 [22] = assay: Induction of apoptosis in human HL60 cells assessed non-viable necrotic cells at 100 uM after 20 hrs using annexin V-propidium iodide staining by flow cytometry; type: functional; procedure, shortened: as §3
# HL-60 [23] = assay: Induction of apoptosis in human HL60 cells assessed late apoptotic cells at 5 uM after 28 hrs using annexin V-propidium iodide staining by flow cytometry; type: functional
# NCI-H226 [24] = assay: Antitumor activity against human NCI-H226 cells xenografted in po dosed BALB/c mouse administered SID for 21 days assessed as retardation of tumor growth measured after 1 week post last dose; type: functional, organism-based; procedure, shortened: as §5
# [25] = Plasma concentration in BALB/c mouse xenografted with human ACHN cells at 5 mg administered via pellet measured after 54 days of tumor implantation; type: ADME, organism-based
# HL-60 [26] = assay: Induction of apoptosis in human HL60 cells assessed viable cells at 5 uM after 28 hrs using annexin V-propidium iodide staining by flow cytometry; type: functional
# ACHN = assay: Antitumor activity against human ACHN cells xenografted in BALB/c mouse assessed as tumor growth at 5 mg administered via pellet measured after 54 days of tumor implantation; procedure, shortened: as §6
# HL-60 [27] = assay: Induction of apoptosis in human HL60 cells assessed viable cells at 100 uM after 20 hrs using annexin V-propidium iodide staining by flow cytometry; type: functional; procedure, shortened: as §3
# HL-60 [28] = assay: Induction of apoptosis in human HL60 cells assessed as mitochondrial membrane depolarization at 100 uM after 12 hrs by fluorescence assay; type: functional, cell-based; procedure, shortened: as §1
# HL-60 [29] = assay: Induction of apoptosis in human HL60 cells assessed as increase in caspase-3 activity at 100 uM up to 2 hrs; type: functional; procedure, shortened: as §2
# HL-60 [30] = assay: Inhibition of apoptosis in human HL60 cells at 100 uM after 24 hrs using annexin V-propidium iodide staining by flow cytometry in presence of pan-caspase inhibitor Z-VAD-FMK; type: functional, cell-based
smiles,measurement,setting,value
C/C=N/NC(=O)CN1CCN(Cc2ccccc2)CC1,EC50,Caspase-3 [1],> 50 µM
CCOC(=O)CN1CCNCC1 [ETHYL PIPERAZINOACETATE],EC50,Caspase-3 [1],> 50 µM
O=C(CN1CCN(Cc2ccccc2)CC1)N/N=C/c1ccccc1,EC50,Caspase-3 [1],> 50 µM
CN1CCN(CC(=O)N/N=C/c2ccccc2O)CC1,EC50,Caspase-3 [1],> 50 µM
c1ccc(CN2CCN(Cc3ccccc3)CC2)cc1,EC50,Caspase-3 [1],> 50 µM
NNC(=O)CN1CCN(Cc2ccccc2)CC1,EC50,Caspase-3 [1],> 50 µM
COc1cc([C@@H]2c3cc4c(cc3[C@@H](O[C@@H]3O[C@@H]5CO[C@@H](C)O[C@H]5[C@H](O)[C@H]3O)[C@H]3COC(=O)[C@H]23)OCO4)cc(OC)c1O,Activity,HL-60 [2],Active
same,Activity,HL-60 [3],Active
same,Activity,HL-60 [4],Active
same,Activity,HL-60 [5],Active
c1ccc(CN2CCNCC2)cc1,EC50,Caspase-3 [1],> 50 µM
C=CCc1cccc(/C=N/NC(=O)CN2CCN(Cc3ccccc3)CC2)c1O [PAC-1],Activity,HL-60 [6],80.2%
same,Activity,NCI-H226 [7],Active
same,Activity,HL-60 [3],Active
same,IC50,[8],5.02 µM
same,Activity,NCI-H226 [9],Active
same,IC50,[10],3 nM
same,Activity,Mus musculus [11],Non-toxic
same,Activity,Mus musculus [12],Non-toxic
same,Activity,HL-60 [5],Active
same,Activity,HL-60 [13],Active
same,Activity,HL-60 [14],80.75%
same,Activity,Mus musculus [15],Non-toxic
same,Activity,HL-60 [16],Active
same,Activity,HL-60 [17],9.6%
same,Activity,NCI-H226 [18],Active
same,Activity,NCI-H226 [19],Active
same,Activity,HL-60 [20],0.26%
same,EC50,Caspase-3 [21],131 µM
same,Activity,HL-60 [22],0.4%
same,Activity,HL-60 [23],8.73%
same,inhibition,NCI-H226 [24],Dose-dependent effect
same,concentration at 1296 h,[25],4.4 nM
same,Activity,HL-60 [26],10.26%
same,Activity,ACHN,Active
same,inhibition,ACHN,Active
same,Activity,HL-60 [27],9.8%
same,Activity,HL-60 [28],inactive
same,Activity,HL-60 [29],50%
same,Activity,HL-60 [30],inactive
CCOC(=O)CN1CCN(Cc2ccccc2)CC1,EC50,Caspase-3 [1],> 50 µM
